{"source": "ChEMBL document CHEMBL4004806", "about": "“Cyclocurcumin, an Antivasoconstrictive Constituent of Curcuma longa (Turmeric)” (J Nat Prod, 2017)", "key": {"[1]": {"target": "T1, Voltage-gated L-type calcium channel (Rattus norvegicus, UniProt P22002+Q02485+P27732)", "experiment": "Inhibition of 60 mM K+ activated L-type calcium channel-mediated vasoconstriction in Sprague-Dawley rat aortic rings preincubated followed by 60 mM K+ addition", "in_short": "(§1)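 Rat aortic rings in organ baths of Krebs-Ringer (pH 7.4, 95% O2/5% CO2, 37 °C) pretreated with compound. Contraction was then started by cumulative phenylephrine, serotonin or 60 mM K+. Isometric tension recorded by force transducer and expressed as percent of a prior 90 mM K+ contraction. Mean ± SEM, ≥3 independent experiments, ANOVA/Duncan or t test.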"}, "Aorta [2]": {"test_system": "Aorta", "experiment": "Cytotoxicity against Sprague-Dawley rat aortic rings assessed as non-specific tissue damage at 5 to 25 uM after 30 mins by LDH release assay", "assay_type": "tissue-based", "settings": "0.5 h; call rule not given here", "in_short": "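Aortic rings exposed to compound for 30 min, then medium aliquots collected. Aliquot incubated in Tris-EDTA-NADH buffer (0.17 mM β-NADH, pH 7.4) for 10 min at 37 °C. Prewarmed 14 mM pyruvate added, and the fall in A340 was followed for 1 min as LDH activity. Mean ± SEM, ≥3 independent experiments.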"}, "[3]": {"target": "T1, Voltage-gated L-type calcium channel", "experiment": "Inhibition of L-type calcium channel in Sprague-Dawley rat aortic rings assessed as reduction in phenylephrine-induced vasoconstriction at 25 uM preincubated with aortic rings followed by phenylephrine addition", "in_short": "as §1"}, "[4]": {"target": "T1, Voltage-gated L-type calcium channel", "experiment": "Inhibition of L-type calcium channel in Sprague-Dawley rat aortic rings assessed as reduction in phenylephrine-induced vasoconstriction preincubated with aortic rings followed by phenylephrine addition", "in_short": "as §1"}, "[5]": {"target": "T1, Voltage-gated L-type calcium channel", "experiment": "Inhibition of L-type calcium channel in Sprague-Dawley rat aortic rings assessed as reduction in 5-HT-induced vasoconstriction at 5 to 25 uM preincubated with aortic rings followed by 5-HT addition", "in_short": "as §1"}, "[6]": {"target": "T1, Voltage-gated L-type calcium channel", "experiment": "Inhibition of L-type calcium channel in endothelium-denuded Sprague-Dawley rat aortic rings assessed as reduction in 5-HT-induced vasoconstriction at 5 to 25 uM preincubated with aortic rings followed by 5-HT addition", "in_short": "as §1"}, "[7]": {"target": "T1, Voltage-gated L-type calcium channel", "experiment": "Inhibition of L-type calcium channel in Sprague-Dawley rat primary VSMC assessed as reduction in 5-HT-induced MLC phosphorylation preincubated for 30 mins followed by 5-HT addition measured after 10 mins by Western blot method", "in_short": "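Primary VSMCs were released from rat aorta with collagenase and elastase. Cells pretreated with compound for 30 min, then stimulated with 10−5 M serotonin for 10 min. Lysed in RIPA with protease/phosphatase inhibitors, and pMLC and total MLC detected by SDS-PAGE Western blot with chemiluminescent imaging. Mean ± SEM, ≥3 experiments.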"}, "[8]": {"target": "T1, Voltage-gated L-type calcium channel", "experiment": "Inhibition of L-type calcium channel in Sprague-Dawley rat primary VSMC assessed as reduction in 5-HT-induced calcium influx preincubated for 30 mins followed by 5-HT addition by Fura-2-AM dye based confocal microscopic method", "in_short": "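Enzymatically isolated rat aortic VSMCs on coverslips pretreated with compound for 30 min. Cells loaded 60 min with 1 μM fura-2/AM in PSS (pH 7.4) with 1% BSA, then superfused with PSS at 2 mL/min at 33 °C. Serotonin-evoked calcium rise imaged by 40× oil-objective fluorescence microscopy. Mean ± SEM, ≥3 experiments.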"}, "[9]": {"target": "T1, Voltage-gated L-type calcium channel", "experiment": "Inhibition of L-type calcium channel in Sprague-Dawley rat aortic rings assessed as reduction in Bay K8644-induced vasoconstriction preincubated with aortic rings followed by Bay K8644 addition", "in_short": "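Aortic rings in organ baths (37 °C, 95% O2/5% CO2) pretreated with compound. Contraction was elicited by Bay K8644 (10−6 M) in 15 mM K+ buffer, pH 7.4, containing 0.026 mM EDTA. Tension expressed as percent of a prior 90 mM K+ response. Mean ± SEM, ≥3 independent experiments.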"}, "[10]": {"target": "T1, Voltage-gated L-type calcium channel", "experiment": "Reversible inhibition of 5-HT activated L-type calcium channel-mediated vasoconstriction in Sprague-Dawley rat aortic rings at 25 uM preincubated with aortic rings followed by 5-HT addition and subsequent compound wash out measured after 4 hrs", "in_short": "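Organ-bath aortic rings (Krebs-Ringer, 37 °C) treated with compound, and a 5-HT contraction recorded. Buffer was washed out and the 5-HT contraction measured again 4 h later. Tension expressed relative to a 90 mM K+ response. Mean ± SEM, ≥3 independent experiments.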"}, "Aorta [11]": {"test_system": "Aorta", "experiment": "Cytotoxicity against Sprague-Dawley rat aortic rings assessed as non-specific tissue damage after 24 hrs by TUNEL assay", "assay_type": "tissue-based", "in_short": "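Aortic rings kept in MEM with 100 U/mL penicillin and 100 μg/mL streptomycin, exposed to compound or vehicle for 24 h at 37 °C in 95% air/5% CO2. Sections quenched with 0.3% H2O2, digested with 20 μg/mL Proteinase K, TdT-labelled with digoxigenin-dUTP for 1 h at 37 °C. Detection by HRP anti-digoxigenin (30 min, room temperature) and DAB, hematoxylin counterstain. Mean ± SEM, ≥3 independent experiments.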"}, "[12]": {"target": "T1, Voltage-gated L-type calcium channel", "experiment": "Irreversible inhibition of 5-HT activated L-type calcium channel-mediated vasoconstriction in Sprague-Dawley rat aortic rings at 15 uM preincubated with aortic rings followed by 5-HT addition and subsequent compound wash out measured after 4 hrs", "in_short": "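Rat aortic rings in organ baths of Krebs-Ringer solution (pH 7.4, 37 °C, gassed with 95% O2/5% CO2). Rings were pretreated with compound, then contracted with 5-HT (reading I). Buffer was washed out, and 5-HT contraction was re-measured 4 h later (reading II). Isometric tension was recorded and expressed as percent of the 90 mM K+ contraction. Mean ± SEM, ≥3 independent experiments.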"}}, "data": [{"molecule": "COc1cc(/C=C/C2=CC(=O)CC(c3ccc(O)c(OC)c3)O2)ccc1O", "note": "(configuration not stated)", "values": [{"measurement": "IC50", "setting": "[1]", "result": 18.5, "unit": "µM"}, {"measurement": "inhibition (INH)", "setting": "[1]; rat", "result": "Dose-dependent effect"}, {"measurement": "Activity", "setting": "Aorta [2]", "result": "Non-Toxic"}, {"measurement": "inhibition (INH)", "setting": "[3]", "result": "Active"}, {"measurement": "IC50", "setting": "[4]", "result": 14.9, "unit": "µM"}, {"measurement": "pA2", "setting": "[4]", "result": 5.2}, {"measurement": "inhibition (INH)", "setting": "[4]; rat", "result": "Dose-dependent effect"}, {"measurement": "inhibition (INH)", "setting": "[5]", "result": "Active"}, {"measurement": "inhibition (INH)", "setting": "[6]", "result": "Active"}, {"measurement": "inhibition (INH)", "setting": "[7]", "result": "Active"}, {"measurement": "inhibition (INH)", "setting": "[8]", "result": "Dose-dependent effect"}, {"measurement": "IC50", "setting": "[9]", "result": 13.5, "unit": "µM"}, {"measurement": "inhibition (INH)", "setting": "[10]", "result": "Active"}, {"measurement": "Activity", "setting": "Aorta [11]", "result": "Non-Toxic"}]}, {"molecule": "COc1cc(/C=C/C(=O)CC(=O)/C=C/c2ccc(O)cc2)ccc1O", "values": [{"measurement": "inhibition (INH)", "setting": "[3]", "result": "Active"}]}, {"molecule": "COc1cc(/C=C/C(=O)CC(=O)/C=C/c2ccc(O)c(OC)c2)ccc1O", "note": "[CURCUMIN]", "values": [{"measurement": "IC50", "setting": "[4]", "result": "> 100", "unit": "µM"}]}, {"molecule": "C[As](O)O", "values": [{"measurement": "inhibition (INH)", "setting": "[12]", "result": "Active"}]}]}
